Screening results as filed in PubChem BioAssay.
HSF-1 act = increases HSF-1 driven luciferase reporter signal | hit rate 1.7% among 300,000 | AID 504408 | NIH3T3-HGL HSF-1 luciferase reporter, MG132, 8 h; 100% = twice DMSO control signal | activation, % at 9 µM;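 active = mean replicate activation of at least 50% with a set share of replicates each reaching 50%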
Lipid droplet = modulators of hepatic lipid droplet formation | AML12 mouse hepatocytes, oleate lipid droplets, BODIPY imaging | inhibition, % at 6.5 µM | hit rate 0.4% among 240,000 | AID 1656;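 active = lipid droplet intensity inhibited by at least 50%, with more than 500 cells counted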
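Material – mouse AML12 hepatocyte cell line, fixed after treatment · Compound dosing – one dose, 6.5 µM compound · Times – compound with oleate, overnight · Measured by – Image-based BODIPY and DAPI two-channel analysis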
HSF1 inhib = HSF1 inhibition; NIH3T3-HGL HSE-luciferase, MG132-induced, luminescence 8 h; hits give low values; activity change, negative = inhibition, % at 7.5 µM (by protocol); hit rate 0.77% among 300,000;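 active = more than half of replicate wells show activity change below -50%, luminescence cut by over half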;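 also: luciferase reports HSF-1 transcriptional activity via heat shock element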
HSP90 inh = HSP90 refolding inhibition in rabbit reticulocyte lysate | luciferase refolding luminescence, 3 h | inhibition, % at 5.6 µM | hit rate 0.91% among 290,000 | AID 1789;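 active = inhibition above the screen-wide mean plus 3 SD, computed separately per campaign, cut at about 16% in these data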;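 also: inhibitors lower the luminescence because luciferase stays unfolded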
HCV NS3 hel inh = inhibitors of Hepatitis C virus NS3 helicase. NS3 helicase DNA unwinding, Cy5 molecular beacon fluorescence. inhibition, % at 10.9 µM. hit rate 0.56% among 290,000. AID 1800;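 active = inhibition above the mean of all tested compounds plus 3 SD, set per campaign, cut at about 35% in these data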
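System: NS3 helicase fragment of HCV / Schedule: 1 h at 25 °C / Control set: DMSO alone as 0% and 110 µM thioflavine S as 100% / Reagent: Cy5/quencher beacon DNA duplex and ATP to start / Technique: Cy5 fluorescence / Replication: singlicate / Evaluation: % inhibition of end-to-start signal ratio versus controls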
Lipid drop inh = hepatic lipid droplet formation inhibition, confirmed. hit rate 65% among 870. AML12 mouse hepatocytes, BODIPY lipid droplet imaging; droplets induced with 100 µM oleic acid. shares compounds with Lipid droplet. inhibition, % at 5.2 µM;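 active = inhibition of lipid droplet metric at least 50%, with more than 300 cells in each of four replicates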
AML12 cytotox = counter-screen for cytotoxicity in AML12 mouse hepatocytes; shares compounds with Lipid droplet; DAPI nuclear morphology cytotoxicity imaging; hits give high values; cells fed 100 µM oleate overnight; z-score at 5 µM; hit rate 3% among 870; in the data active = z-score above about 6.3;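 also: compound exposure lasted overnight at 37 °C before fixation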
AML12 tox conf = AML12 hepatocyte cytotoxicity, confirmed; cytotoxicity, % at 50 µM; shares compounds with Lipid droplet; AID 463219; AML12 mouse hepatocyte viability, ATP luminescence; cells loaded with 100 µM oleic acid; 530 tested, under 10 active;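 active = cytotoxicity above 50% in each of four replicates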;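 also: compound exposure lasted overnight at 37 °C before the ATP read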
Numbers stand for hits; . = inactive; ? = inconclusive; / = no result given. Hits are enriched below; roughly 3.8% of the tested compounds scored in any of these assays.

SMILES	HSF-1 act	Lipid droplet	HSF1 inhib	HSP90 inh	HCV NS3 hel inh	Lipid drop inh	AML12 cytotox	AML12 tox conf
CCc1nnc(NC(=O)C2CCCN(c3nc4ccccc4s3)C2)s1 (centres undefined)	.	/	.	.	.	/	/	/
Cc1cccc(NC(=S)Nc2cccc3ccccc23)c1	.	.	.	.	.	/	/	/
Cc1c(Cl)cccc1N(CC(=O)NC(C)c1ccccc1)S(C)(=O)=O (centres undefined)	.	58.4	.	.	.	.	.	/
C=CCSc1n[nH]c(-c2ccccc2)n1	.	.	.	.	.	/	/	/
Cc1ccc(CN2CCN(c3ncccn3)CC2)o1	.	.	.	.	.	/	/	/
CN(CCCNC(=O)C1CCC(=O)N1Cc1ccccc1Cl)c1ccccc1 (centres undefined)	.	/	.	.	.	/	/	/
Cn1cc(C=C2C(=O)OC3(CCCCC3)OC2=O)c2ccccc21	.	.	.	.	.	/	/	/
CC(C(=O)NC1C=CS(=O)(=O)C1)N1C(=O)/C(=C\c2ccccc2)SC1=S (centres undefined)	.	.	.	.	.	/	/	/
Cc1cc(C)cc(NC(=O)c2ccc([N+](=O)[O-])o2)c1	?	.	.	.	.	/	/	/
COc1ccc(CCNC(=O)c2cccc(Br)c2)cc1OC	.	.	.	.	.	/	/	/
COc1ccc(C(=O)OCC(=O)NC(C)CCc2ccccc2)cc1OC (centres undefined)	.	62.5	.	.	.	72.0	.	.
O=C(NCCCn1ccnc1)C(=O)Nc1ccccc1	.	.	.	.	.	/	/	/
CCNC(=S)N(CCO)Cc1cc2cc3c(cc2[nH]c1=O)OCO3	.	.	.	.	.	/	/	/
CCOc1ccc(NS(=O)(=O)c2ccc(C(=O)N(CC)CC(=O)NCc3cccs3)cc2)cc1	.	77.8	.	.	.	98.1	.	.
CCCNS(=O)(=O)c1ccc(CCC(=O)Nc2cc(Cl)ccc2Oc2ccccc2)cc1	.	62.7	.	.	.	92.8	.	.
COC(=O)c1ccc2c(c1)NC(=O)C(N(CC(C)C)CC(C)C)S2 (centres undefined)	.	84	.	.	.	.	.	/
COc1ccc(C)cc1NC(=O)CCC(=O)Nc1ccc2nc(N3CCN(C)CC3)cc(C)c2c1	.	105	.	.	.	104	.	.
Cc1ccc(CN2CCN(c3ccccc3)CC2)o1	.	75.1	.	.	.	.	.	/
COc1cc(NC(=O)c2cccs2)c(OC)cc1NC(=O)CCC(=O)Nc1ccc(C)cc1	.	68	.	.	.	108	.	.
CCOc1ccc(CCNC(=O)CN2C(=O)c3cccnc3Oc3ccc(C)cc32)cc1OCC	.	91.6	.	.	.	110.0	.	.
[N-]=[N+]=NC[C@H](c1ccccc1)N1CCN(Cc2ccccc2)CCC1=O	.	/	.	.	.	/	/	/
C/C(CCC(=O)O)=N/Nc1ccc([N+](=O)[O-])cc1[N+](=O)[O-]	.	.	.	.	.	/	/	/
CCc1oc(C(=O)OC)cc1CSC(=N)N	.	.	.	.	.	/	/	/
COc1ccc(/C=C(\NC(=O)c2cccs2)C(=O)Nc2cccc3ccccc23)cc1OC	.	84	.	.	.	102	.	.
COc1cc(C(=O)OCC(=O)c2c(N)n(C)c(=O)n(C)c2=O)ccc1OCCC(C)C	.	.	.	.	.	/	/	/
CCOc1ccc(CCNC(=O)CCC(=O)N2CCOc3ccc(C)cc32)cc1OCC	.	79.8	.	.	.	111.9	.	.
CC(C)c1ccccc1NC(=O)COC(=O)c1c2c(nc3ccccc13)CCN(Cc1ccccc1)C2	.	54	.	.	.	.	.	.
CCOc1ccc(CCNC(=O)CSCc2ccc(C)cc2)cc1OCC	.	88.4	.	.	.	109.1	.	/
O=C(Nc1nnc(-c2ccco2)s1)C1CCCCC1	.	/	.	.	.	/	/	/
